Test results: ChEMBL document CHEMBL1123589, “Phenylpiperazine-based radiopharmaceuticals for brain imaging. 3. Synthesis and evaluation of radioiodinated 1-alkyl-4-phenylpiperazines” (J Med Chem, 1987)

Assays:
Details in all cases: in vivo
[1] = test system: Rattus norvegicus; experiment: The biodistribution of the [125I]-labeled compound in rats after intravenous injection was evaluated in blood at 4.00 hrs (ID.kg/g); assay type: ADME, organism-based
Procedure, shortened: (§1)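 Male Sprague-Dawley rats (250–300 g) under ether anesthesia were given an iv injection of no-carrier-added 125I-labelled agent (10–15 μCi in 0.1 mL saline). The agent was iodinated with chloramine-T in acetate buffer and purified by C-18 HPLC. Groups of N = 3 were killed at 0.25, 1 and 4 h. Blood and tissues were weighed and γ-counted. Values are % ID·kg/g, mean (range).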

[2] = test system: Rattus norvegicus; experiment: The biodistribution of the [125I]-labeled compound in rats after intravenous injection was evaluated in fat at 0.25 hr; value ranges from 0.07-0.09 (ID.kg/g); assay type: ADME, organism-based, Adipose tissue; procedure, shortened: as §1
[3] = test system: Rattus norvegicus; experiment: The biodistribution of the [125I]-labeled compound in rats after intravenous injection was evaluated in muscle at 0.25 hrs; value ranges from 0.06-0.07 (ID.kg/g); assay type: ADME, organism-based, Muscle tissue
Procedure, shortened: (§2)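 Male Sprague-Dawley rats (250–300 g) under ether anesthesia given iv 0.1 mL saline containing 10–15 μCi of NCA ¹²⁵I-labeled agent (chloramine-T iodination, HPLC-purified). Groups of 3 killed at 0.25, 1 and 4 h. Blood and tissues excised, weighed and γ-counted. Values are mean (range) of % injected dose × body mass (kg) per gram of tissue.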

[4] = test system: Rattus norvegicus; experiment: The biodistribution of the [125I]-labeled compound in rats after intravenous injection was evaluated in lung at 4.00 hrs (ID.kg/g); assay type: ADME, organism-based
Procedure, shortened: (§3)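 Male Sprague-Dawley rats (250–300 g), under ether anesthesia, given 10–15 μCi of the NCA ¹²⁵I-labeled agent iv in 0.1 mL saline. Groups of N = 3 were killed at 0.25, 1 or 4 h. Blood and tissues were removed, weighed and counted in a γ-well scintillation counter. Values are mean % ID·kg/g (range).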

[5] = test system: Rattus norvegicus; experiment: The biodistribution of the [125I]-labeled compound in rats after intravenous injection was evaluated in lung at 0.25 hrs (ID.kg/g); assay type: ADME, organism-based; procedure, shortened: as §3
[6] = test system: Rattus norvegicus; experiment: The biodistribution of the [125I]-labeled compound in rats after intravenous injection was evaluated in kidney at 4.00 hrs; value ranges from 0.14-0.21 (ID.kg/g); assay type: ADME, organism-based; procedure, shortened: as §3
[7] = test system: Rattus norvegicus; experiment: The biodistribution of the [125I]-labeled compound in rats after intravenous injection was evaluated in blood at 1.00 hrs (ID.kg/g); assay type: ADME, organism-based; procedure, shortened: as §1
[8] = test system: Rattus norvegicus; experiment: The biodistribution of the [125I]-labeled compound in rats after intravenous injection was evaluated in brain at 4.00 hrs (ID.kg/g); assay type: ADME, organism-based; procedure, shortened: as §1
[9] = test system: Rattus norvegicus; experiment: The biodistribution of the [125I]-labeled compound in rats after intravenous injection was evaluated in liver at 1.00 hrs; value ranges from 0.27-0.47 (ID.kg/g); assay type: ADME, organism-based; procedure, shortened: as §3
[10] = test system: Rattus norvegicus; experiment: The biodistribution of the [125I]-labeled compound in rats after intravenous injection was evaluated in muscle at 4.00 hrs (ID.kg/g); assay type: ADME, organism-based, Muscle tissue; procedure, shortened: as §2
[11] = test system: Rattus norvegicus; experiment: The biodistribution of the [125I]-labeled compound in rats after intravenous injection was evaluated in kidney at 1.00 hrs; value ranges from 0.28-0.33 (ID.kg/g); assay type: ADME, organism-based; procedure, shortened: as §3
[12] = test system: Rattus norvegicus; experiment: The biodistribution of the [125I]-labeled compound in rats after intravenous injection was evaluated in thyroid at 0.25 hrs (ID.kg/g); assay type: ADME, organism-based, Thyroid gland; procedure, shortened: as §2
[13] = test system: Rattus norvegicus; experiment: The biodistribution of the [125I]-labeled compound in rats after intravenous injection was evaluated in adrenal at 4.00 hrs; value ranges from 0.11-0.13 (ID.kg/g); assay type: ADME, organism-based; procedure, shortened: as §1
[14] = test system: Rattus norvegicus; experiment: The biodistribution of the [125I]-labeled compound in rats after intravenous injection was evaluated in adrenal at 0.25 hrs; value ranges from 0.22-0.37 (ID.kg/g); assay type: ADME, organism-based; procedure, shortened: as §1
[15] = test system: Rattus norvegicus; experiment: The biodistribution of the [125I]-labeled compound in rats after intravenous injection was evaluated in brain at 1.00 hrs; (ID.kg/g); assay type: ADME, organism-based; procedure, shortened: as §1
[16] = test system: Rattus norvegicus; experiment: The biodistribution of the [125I]-labeled compound in rats after intravenous injection was evaluated in heart at 4.00 hrs; value ranges from 0.12-0.14 (ID.kg/g); assay type: ADME, organism-based; procedure, shortened: as §3
[17] = test system: Rattus norvegicus; experiment: The biodistribution of the [125I]-labeled compound in rats after intravenous injection was evaluated in adrenal at 1.00 hrs; value ranges from 0.12-0.19 (ID.kg/g); assay type: ADME, organism-based; procedure, shortened: as §1
[18] = test system: Rattus norvegicus; experiment: The biodistribution of the [125I]-labeled compound in rats after intravenous injection was evaluated in liver at 4.00 hrs; value ranges from 0.19-0.21 (ID.kg/g); assay type: ADME, organism-based; procedure, shortened: as §3
[19] = test system: Rattus norvegicus; experiment: The biodistribution of the [125I]-labeled compound in rats after intravenous injection was evaluated in thyroid at 4.00 hrs; value ranges from 2.48-3.53 (ID.kg/g); assay type: ADME, organism-based, Thyroid gland; procedure, shortened: as §2
[20] = test system: Rattus norvegicus; experiment: The biodistribution of the [125I]-labeled compound in rats after intravenous injection was evaluated in fat at 4.00 hrs; value ranges from 0.06-0.07 (ID.kg/g); assay type: ADME, organism-based, Adipose tissue; procedure, shortened: as §1
[21] = test system: Rattus norvegicus; experiment: The biodistribution of the [125I]-labeled compound in rats after intravenous injection was evaluated in heart at 1.00 hrs; value ranges from 0.11-0.13 (ID.kg/g); assay type: ADME, organism-based; procedure, shortened: as §1
[22] = test system: Rattus norvegicus; experiment: The biodistribution of the [125I]-labeled compound in rats after intravenous injection was evaluated in blood at 0.25 hrs (ID.kg/g); assay type: ADME, organism-based; procedure, shortened: as §1
[23] = test system: Rattus norvegicus; experiment: The biodistribution of the [125I]-labeled compound in rats after intravenous injection was evaluated in fat at 1.00 hrs; value ranges from 0.08-0.12 (ID.kg/g); assay type: ADME, organism-based, Adipose tissue; procedure, shortened: as §1
[24] = test system: Rattus norvegicus; experiment: The biodistribution of the [125I]-labeled compound in rats after intravenous injection was evaluated in muscle at 1.00 hrs; value ranges from 0.03-0.05 (ID.kg/g); assay type: ADME, organism-based, Muscle tissue; procedure, shortened: as §2
[25] = test system: Rattus norvegicus; experiment: The biodistribution of the [125I]-labeled compound in rats after intravenous injection was evaluated in kidney at 0.25 hr; value ranges from 0.31-0.38 (ID.kg/g); assay type: ADME, organism-based; procedure, shortened: as §3
[26] = test system: Rattus norvegicus; experiment: The biodistribution of the [125I]-labeled compound in rats after intravenous injection was evaluated in liver at 0.25 hr; value ranges from 0.24-0.40 (ID.kg/g); assay type: ADME, organism-based; procedure, shortened: as §3
[27] = test system: Rattus norvegicus; experiment: The biodistribution of the [125I]-labeled compound in rats after intravenous injection was evaluated in thyroid at 1.00 hrs value ranges from 2.04-2.76( ID.kg/g); assay type: ADME, organism-based, Thyroid gland; procedure, shortened: as §2
[28] = test system: Rattus norvegicus; experiment: The biodistribution of the [125I]-labeled compound in rats after intravenous injection was evaluated in heart at 0.25 hrs; value ranges from 0.10-0.11 (ID.kg/g); assay type: ADME, organism-based; procedure, shortened: as §1
[29] = test system: Rattus norvegicus; experiment: The biodistribution of the [125I]-labeled compound in rats after intravenous injection was evaluated in lung at 1.00 hrs (ID.kg/g); assay type: ADME, organism-based; procedure, shortened: as §3
[30] = test system: Rattus norvegicus; experiment: The biodistribution of the [125I]-labeled compound in rats after intravenous injection was evaluated in brain at 0.25 hrs; value ranges from 0.19-0.26 (ID.kg/g); assay type: ADME, organism-based

## CN1CCN(c2ccc(I)cc2)CC1
[1]
  Biodistribution: 0.02 % ID·kg/g
[2]
  Biodistribution: 0.09%
[3]
  Biodistribution: 0.07%
[4]
  Biodistribution: 0.09%
[5]
  Biodistribution: 0.22%
[6]
  Biodistribution: 0.21%
[7]
  Biodistribution: 0.04%
[8]
  Biodistribution: 0.05%
[9]
  Biodistribution: 47%
[10]
  Biodistribution: 0.02 %ID·kg/g
[11]
  Biodistribution: 0.33%
[12]
  Biodistribution: 0.96%
[13]
  Biodistribution: 0.13%
[14]
  Biodistribution: 0.37%
[15]
  Biodistribution: 0.05%
[16]
  Biodistribution: 0.14%
[17]
  Biodistribution: 0.19%
[18]
  Biodistribution: 0.21%
[19]
  Biodistribution: 3.53%
[20]
  Biodistribution: 0.07%
[21]
  Biodistribution: 0.13%
[22]
  Biodistribution: 0.04 % ID·kg/g
[23]
  Biodistribution: 0.12%
[24]
  Biodistribution: 0.05%
[25]
  Biodistribution: 0.38%
[26]
  Biodistribution: 0.4%
[27]
  Biodistribution: 2.76%
[28]
  Biodistribution: 0.11%
[29]
  Biodistribution: 0.2%
[30]
  Biodistribution: 0.26%
